Measured values from ChEMBL document CHEMBL1123568 (J Med Chem, 1987).
In brackets after ≈: the same amount, converted by molar mass.

How the values were obtained:
Format in all cases: functional
[1] = system: Streptococcus agalactiae; experiment: Antimicrobial activity against the streptococcus agalactiae CMX 508 by 2-fold agar dilution method using brain-heart infusion agar.
[2] = system: Staphylococcus aureus; experiment: Antimicrobial activity against the Staphylococcus aureus ATCC 6538 P by 2-fold agar dilution method using brain-heart infusion agar.; conditions: ATCC 6538, Brain
Procedure, shortened: (§1)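 Read-out is the MIC, found by twofold agar dilution in brain-heart infusion agar. Strains were Escherichia coli H560, Staphylococcus aureus 45 and Staphylococcus aureus ATCC 6538 P.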

[3] = system: Streptococcus equinus; experiment: Antimicrobial activity against the streptococcus bovis A 5169 by 2-fold agar dilution method using brain-heart infusion agar.
[4] = system: Streptococcus pyogenes; experiment: Antimicrobial activity against the streptococcus pyogenes EES 61 by 2-fold agar dilution method using brain-heart infusion agar.
[5] = system: Enterococcus faecium; experiment: Antimicrobial activity against the faecium ATCC 8043 by 2-fold agar dilution method using brain-heart infusion agar.; conditions: ATCC 8043, Brain
[6] = system: Escherichia coli; experiment: Antimicrobial activity against the Escherichia coli JUHL by 2-fold agar dilution method using brain-heart infusion agar.
[7] = system: Staphylococcus epidermidis; experiment: Antimicrobial activity against the Staphylococcus epidermis 3519 by 2-fold agar dilution method using brain-heart infusion agar.
[8] = system: Pseudomonas aeruginosa; experiment: Antimicrobial activity against the Pseudomonas aeruginosa K 799/WT by 2-fold agar dilution method using brain-heart infusion agar.
[9] = system: Klebsiella aerogenes; experiment: Antimicrobial activity against the enterobacter aerogenes ATCC 13048 by 2-fold agar dilution method using brain-heart infusion agar.; conditions: ATCC 13048, Brain
[10] = system: Klebsiella pneumoniae; experiment: Antimicrobial activity against the klebsiella pneumoniae 8045 by 2-fold agar dilution method using brain-heart infusion agar.
[11] = system: Micrococcus luteus; experiment: Antimicrobial activity against the micrococcus luteus 9341 by 2-fold agar dilution method using brain-heart infusion agar.
[12] = system: Staphylococcus aureus; experiment: Antimicrobial activity against the Staphylococcus aureus 45 by 2-fold agar dilution method using brain-heart infusion agar.; procedure, shortened: as §1
[13] = system: Acinetobacter; experiment: Antimicrobial activity against the acinetobacter sp. CMX 669 by 2-fold agar dilution method using brain-heart infusion agar.
[14] = system: Escherichia coli; experiment: Antimicrobial activity against the Escherichia coli H560 by 2-fold agar dilution method using brain-heart infusion agar.; procedure, shortened: as §1
[15] = system: Streptococcus pyogenes; experiment: Antimicrobial activity against the streptococcus pyogenes 2548 by 2-fold agar dilution method using brain-heart infusion agar.
[16] = system: Pseudomonas aeruginosa; experiment: Antimicrobial activity against the Pseudomonas aeruginosa K 799/61 by 2-fold agar dilution method using brain-heart infusion agar.

Compound	MIC [1]	MIC [2]	MIC [3]	MIC [4]	MIC [5]	MIC [6]	MIC [7]	MIC [8]	MIC [9]	MIC [10]	MIC [11]	MIC [12]	MIC [13]	MIC [14]	MIC [15]	MIC [16]
C[C@H]1COc2c(N3CCN(C)CC3)c(F)cc3c(=O)c(C(=O)O)cn1c23.C[C@H]1COc2c(N3CCN(C)CC3)c(F)cc3c(=O)c(C(=O)O)cn1c23.O [LEVOFLOXACIN]	1.21 µg/mL	0.15 µg/mL	1.21 µg/mL	0.46 µg/mL	0.46 µg/mL	0.07 µg/mL	0.3 µg/mL	< 0.04 µg/mL	0.07 µg/mL	< 0.04 µg/mL	1.21 µg/mL	0.3 µg/mL	0.3 µg/mL	0.04 µg/mL	0.26 µg/mL	0.07 µg/mL
CC1COc2c(N3CCN(C)CC3)c(F)cc3c(=O)c(C(=O)O)cn1c23 (stereo not drawn) [OFLOXACIN]	1.56 µg/mL (≈ 4.32 µM)	0.2 µg/mL (≈ 0.553 µM)	1.56 µg/mL (≈ 4.32 µM)	0.78 µg/mL (≈ 2.16 µM)	0.78 µg/mL (≈ 2.16 µM)	0.05 µg/mL (≈ 0.138 µM)	0.39 µg/mL (≈ 1.08 µM)	0.39 µg/mL (≈ 1.08 µM)	0.2 µg/mL (≈ 0.553 µM)	0.05 µg/mL (≈ 0.138 µM)	3.1 µg/mL (≈ 8.58 µM)	0.39 µg/mL (≈ 1.08 µM)	0.39 µg/mL (≈ 1.08 µM)	0.1 µg/mL (≈ 0.277 µM)	0.39 µg/mL (≈ 1.08 µM)	0.1 µg/mL (≈ 0.277 µM)
C[C@@H]1COc2c(N3CCN(C)CC3)c(F)cc3c(=O)c(C(=O)O)cn1c23 [DEXTROFLOXACINE]	> 9.75 µg/mL	4.8 µg/mL (≈ 13.3 µM)	> 9.75 µg/mL	> 9.75 µg/mL	> 9.75 µg/mL	1.21 µg/mL (≈ 3.35 µM)	4.8 µg/mL (≈ 13.3 µM)	9.75 µg/mL (≈ 27 µM)	9.75 µg/mL (≈ 27 µM)	1.21 µg/mL (≈ 3.35 µM)	> 9.75 µg/mL	9.75 µg/mL (≈ 27 µM)	9.75 µg/mL (≈ 27 µM)	9.75 µg/mL (≈ 27 µM)	> 9.75 µg/mL	1.21 µg/mL (≈ 3.35 µM)
